Experimental data reported in EPA's CvTdb concentration-time database.
Values joined by “and” are separate entries in the source; they are usually repeats but may differ in a detail not shown here. Equal values may be shown once.

Experiments:
mouse = assay: concentration in blood after dosing; negative times count back from the end of exposure; conditions: dosed: tert-amyl methyl ether, inhalation, duration: 6 hr, male, CD-1 (Charles River)
Summary of the method: (§1)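 Data points giving concentration or amount against time came from published in vivo toxicokinetic studies and from two structured collections. PubMed searching, classifier screening and manual review located the studies. Most points were digitised from plot screenshots using WebPlotDigitizer, the rest were copied from tables, and all keep their reported units.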

human = assay: amount in urine after dosing (umol); conditions: dosed: tert-amyl methyl ether
Summary of the method: as §1

CCC(C)(C)O [tertiary amyl alcohol]
mouse
Conditions | concentration in blood
0.1295 h, 2500 ppm | 209 µg/mL
0.1808 h, 500 ppm | 29.6 µg/mL
0.1823 h, 500 ppm | 32.6 µg/mL
0.1835 h, 500 ppm | 34.9 µg/mL
0.1993 h, 2500 ppm | 170 µg/mL
0.2 h, 2500 ppm | 165 µg/mL
0.2011 h, 2500 ppm | 158 µg/mL
0.5116 h, 500 ppm | 16.7 µg/mL
0.5437 h, 500 ppm | 19.5 µg/mL
0.545 h, 500 ppm | 22 µg/mL
0.5455 h, 500 ppm | 23.1 µg/mL
0.5766 h, 2500 ppm | 194 µg/mL
0.5768 h, 2500 ppm | 193 µg/mL
0.5776 h, 2500 ppm | 187 µg/mL
0.59 h, 2500 ppm | 109 µg/mL
1.057 h, 500 ppm | 3.62 µg/mL
1.059 h, 500 ppm | 7.19 µg/mL
1.061 h, 500 ppm | 12.2 µg/mL
1.062 h, 500 ppm | 12.6 µg/mL
1.12 h, 2500 ppm | 175 µg/mL
1.123 h, 2500 ppm | 155 µg/mL and 153 µg/mL and 151 µg/mL
1.914 h, 500 ppm | 0.752 µg/mL
1.945 h, 500 ppm | 0.139 µg/mL
2.052 h, 2500 ppm | 105 µg/mL
2.058 h, 2500 ppm | 66.5 µg/mL and 65.3 µg/mL
2.059 h, 2500 ppm | 57.7 µg/mL
4.101 h, 2500 ppm | 3.63 µg/mL and 1.94 µg/mL
9.951 h, 500 ppm | 0.0739 µg/mL
10.17 h, 2500 ppm | 1.84 µg/mL
17.96 h, 500 ppm | 0.00851 µg/mL
18.11 h, 2500 ppm | 2.12 µg/mL
126 s, 500 ppm | 44.3 µg/mL
133 s, 2500 ppm | 192 µg/mL
137 s, 2500 ppm | 184 µg/mL
138 s, 2500 ppm | 183 µg/mL
151 s, 500 ppm | 57.9 µg/mL
343 s, 500 ppm | 42.5 µg/mL

mouse, during exposure
Conditions | concentration in blood
-6 h, 100 ppm | 0.00359 µg/mL
-5.999 h, 500 ppm | 1.22 µg/mL
-5.907 h, 500 ppm | 2.45 µg/mL
-5.876 h, 500 ppm | 2.75 µg/mL
-5.873 h, 2500 ppm | 2.95 µg/mL
-5.818 h, 100 ppm | 0.247 µg/mL and 0.289 µg/mL
-5.817 h, 100 ppm | 0.326 µg/mL and 0.401 µg/mL
-5.814 h, 500 ppm | 4.08 µg/mL
-5.771 h, 100 ppm | 0.487 µg/mL
-5.747 h, 2500 ppm | 7.17 µg/mL
-5.725 h, 100 ppm | 0.6 µg/mL
-5.72 h, 500 ppm | 7.75 µg/mL
-5.659 h, 100 ppm | 0.386 µg/mL and 0.45 µg/mL
-5.567 h, 500 ppm | 6.22 µg/mL
-5.507 h, 500 ppm | 5.1 µg/mL
-5.476 h, 100 ppm | 0.694 µg/mL
-5.474 h, 500 ppm | 9.59 µg/mL
-5.464 h, 2500 ppm | 25.7 µg/mL
-5.433 h, 2500 ppm | 29.9 µg/mL
-5.244 h, 2500 ppm | 40.1 µg/mL
-5.135 h, 500 ppm | 11.4 µg/mL and 11.6 µg/mL
-5.134 h, 500 ppm | 13.7 µg/mL and 14.1 µg/mL
-4.958 h, 100 ppm | 0.72 µg/mL
-4.937 h, 100 ppm | 0.51 µg/mL
-4.936 h, 100 ppm | 0.63 µg/mL
-4.934 h, 100 ppm | 0.828 µg/mL
-4.899 h, 2500 ppm | 67.1 µg/mL
-4.898 h, 2500 ppm | 64.1 µg/mL and 61.6 µg/mL
-4.897 h, 2500 ppm | 57.4 µg/mL
-4.057 h, 500 ppm | 20.9 µg/mL
-4.055 h, 500 ppm | 23.9 µg/mL
-4.054 h, 500 ppm | 26.2 µg/mL and 27.3 µg/mL
-4 s, 500 ppm | 33.8 µg/mL
-3.898 h, 100 ppm | 0.686 µg/mL
-3.897 h, 100 ppm | 0.87 µg/mL
-3.895 h, 100 ppm | 1.13 µg/mL
-3.874 h, 100 ppm | 0.926 µg/mL
-3.797 h, 2500 ppm | 131 µg/mL
-3.796 h, 2500 ppm | 123 µg/mL and 121 µg/mL
-3.791 h, 2500 ppm | 94.9 µg/mL
-2.118 h, 500 ppm | 33.2 µg/mL
-2.087 h, 500 ppm | 34.4 µg/mL and 34.6 µg/mL
-2.086 h, 500 ppm | 36.7 µg/mL
-1.99 h, 2500 ppm | 155 µg/mL
-1.979 h, 100 ppm | 1.16 µg/mL
-1.978 h, 100 ppm | 1.21 µg/mL
-1.96 h, 2500 ppm | 162 µg/mL
-1.957 h, 2500 ppm | 146 µg/mL
-1.953 h, 100 ppm | 1.57 µg/mL

CC(O)C(C)(C)O (stereo unspecified) [2-methyl-2,3-butanediol]
human, inhalation, duration: 4 hr
Conditions | amount in urine
0.2902 h, 38.4 ppm | 3.72
6.051 h, 3.8 ppm | 2.15
6.373 h, 38.4 ppm | 16.5
12.12 h, 3.8 ppm | 3.45
12.25 h, 38.4 ppm | 30.5
18.08 h, 3.8 ppm | 2.56
18.3 h, 38.4 ppm | 29.8
24.08 h, 3.8 ppm | 3.27
24.35 h, 38.4 ppm | 31.2
30.04 h, 3.8 ppm | 2.77
30.25 h, 38.4 ppm | 25.2
36.13 h, 3.8 ppm | 2.42
36.31 h, 38.4 ppm | 28.1
42.02 h, 3.8 ppm | 1.67
42.34 h, 38.4 ppm | 17
47.89 h, 3.8 ppm | 2.12
48.2 h, 38.4 ppm | 23.9
54.05 h, 3.8 ppm | 1.93
54.23 h, 38.4 ppm | 14.1
59.94 h, 3.8 ppm | 1.6
60.36 h, 38.4 ppm | 18.1
66.02 h, 3.8 ppm | 1.63
66.19 h, 38.4 ppm | 12.1
71.9 h, 3.8 ppm | 1.44
72.24 h, 38.4 ppm | 11.2
225 s, 3.8 ppm | 0.476

human, oral
Conditions | amount in urine
0.2379 h, 5 mg | 0.118
6.002 h, 15 mg | 1.07
6.23 h, 5 mg | 0.379
11.79 h, 15 mg | 1.97
12.07 h, 5 mg | 0.593
17.9 h, 15 mg | 2.14
18.15 h, 5 mg | 0.435
24 h, 15 mg | 2.43
24.24 h, 5 mg | 0.394
29.83 h, 15 mg | 2.27
30.07 h, 5 mg | 0.532
35.87 h, 15 mg | 2.31
36.08 h, 5 mg | 0.4
41.73 h, 15 mg | 1.29
42.17 h, 5 mg | 0.374
47.83 h, 15 mg | 1.66
48.27 h, 5 mg | 0.367
53.95 h, 15 mg | 1.48
54.08 h, 5 mg | 0.38
59.71 h, 15 mg | 1.02
60.18 h, 5 mg | 0.324
65.84 h, 15 mg | 0.758
66.2 h, 5 mg | 0.264
71.94 h, 15 mg | 1.05
72 h, 5 mg | 0.243
77.76 h, 15 mg | 1.07
78.1 h, 5 mg | 0.243
83.97 h, 15 mg | 0.611
84.2 h, 5 mg | 0.244
89.71 h, 15 mg | 0.61
90 h, 5 mg | 0.214
95.84 h, 15 mg | 0.463
96.03 h, 5 mg | 0.188
235 s, 15 mg | 0.223
